Assay outcomes: PubChem BioAssay, Johns Hopkins Ion Channel Center
TRPC6 inhibitor = inhibitors of mouse TRPC6 channel. B-score at 10 µM. HEK293-TRPC6, membrane potential dye, ACh-evoked depolarization; stronger effect = lower value. AID 2553. Q61143. actives 1.1% (n = 310,000);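 active means B-score under library mean minus 3 SD, initial fluorescence not abnormally high, positive integrated signal ratio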;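 further: B-score derived from integrated fluorescence ratio over the kinetic read; more negative B-score means stronger inhibition of depolarization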
TRPC4 inh = inhibitors of mouse TRPC4 channel; Q9QUQ5; HEK293 TRPC4beta/mu-opioid, DAMGO-evoked Fluo4 calcium flux; stronger effect = lower value; B-score at 10 µM; actives 0.39% (n = 300,000);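 active means B-score over 3 SD under the library average, no early fluorescence shift, positive overall ratio signal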
Target sequence (Q9QUQ5 whole entry, looked up): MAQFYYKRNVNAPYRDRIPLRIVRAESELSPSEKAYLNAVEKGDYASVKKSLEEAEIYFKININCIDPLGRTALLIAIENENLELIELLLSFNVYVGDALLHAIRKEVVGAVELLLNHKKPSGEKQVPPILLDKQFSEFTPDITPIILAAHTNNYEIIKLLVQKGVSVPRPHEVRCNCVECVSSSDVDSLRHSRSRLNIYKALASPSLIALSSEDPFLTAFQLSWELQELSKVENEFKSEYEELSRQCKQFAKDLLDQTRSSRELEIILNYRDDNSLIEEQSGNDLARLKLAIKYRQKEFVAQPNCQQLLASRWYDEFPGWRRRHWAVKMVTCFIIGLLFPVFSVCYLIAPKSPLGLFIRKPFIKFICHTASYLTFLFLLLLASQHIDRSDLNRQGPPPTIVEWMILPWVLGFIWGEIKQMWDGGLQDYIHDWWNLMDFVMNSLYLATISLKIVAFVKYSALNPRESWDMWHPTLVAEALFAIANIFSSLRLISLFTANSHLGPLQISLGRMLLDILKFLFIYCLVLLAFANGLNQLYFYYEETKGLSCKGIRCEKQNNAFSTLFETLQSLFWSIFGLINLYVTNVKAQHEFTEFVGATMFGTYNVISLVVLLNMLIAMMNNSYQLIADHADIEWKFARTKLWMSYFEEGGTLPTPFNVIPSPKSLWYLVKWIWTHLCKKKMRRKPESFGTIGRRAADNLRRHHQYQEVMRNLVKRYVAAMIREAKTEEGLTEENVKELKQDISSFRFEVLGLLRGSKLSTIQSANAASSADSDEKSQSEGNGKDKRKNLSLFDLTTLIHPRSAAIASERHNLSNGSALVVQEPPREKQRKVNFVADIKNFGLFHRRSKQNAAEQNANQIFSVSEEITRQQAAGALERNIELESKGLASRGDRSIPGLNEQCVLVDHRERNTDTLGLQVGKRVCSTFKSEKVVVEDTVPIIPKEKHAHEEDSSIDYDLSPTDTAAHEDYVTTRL
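Assay system: TRPC4beta/mu-opioid receptor HEK293 cell line; compound dosing: single concentration per test compound; detection: Fluo4 Ca2+ flux fluorescence; evaluation: per-well B score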
TRPC6 activator = mouse TRPC6 channel activation. Q61143. HEK293-TRPC6 membrane potential dye fluorescence; stronger effect = higher value. B-score at 10 µM. actives 0.13% (n = 310,000). AID 2550;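 active means B-score of the integrated fluorescence ratio above library mean plus 3 SD, and starting fluorescence ratio within library mean plus 5 SD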;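 further: higher score means more depolarization so channel activation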
TRPC4 agonist = activators of mouse TRPC4 channel; Q9QUQ5; HEK293 TRPC4beta/mu-opioid, Fluo4 calcium fluorescence; stronger effect = higher value; B-score at 10 µM; actives 0.49% (n = 310,000);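 active means B-score above 5 SD of library B-scores, and initial fluorescence ratio not above library mean plus 5 SD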;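 further: positive B-score marks a calcium rise read as TRPC4 activation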
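Test system: HEK293 cells stably co-expressing mouse TRPC4beta and mu-opioid receptor | Schedule: Fluo4 dye loading 45 min at room temperature, 110 s recording | Measured by: Kinetic Fluo4 calcium fluorescence, 5 s baseline at 1 Hz | Evaluation: B score of integrated ratio | Controls: Buffer (low) and maximal DAMGO (high)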
TRPC4 PAM = allosterically enhances the mouse TRPC4 cation channel | Q9QUQ5 | HEK293 TRPC4beta/mu-opioid, DAMGO EC20, Fluo-4 Ca2+ flux; stronger effect = higher value | B-score at 10 µM | actives 0.42% (n = 310,000) | AID 2227;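 active means B-score of calcium response area above 5 SD of library B-scores, with initial fluorescence ratio within 5 SD of library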;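 further: B-score of integrated fluorescence ratio over time as area under calcium response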
Kir21 block = inhibitors of mouse Kir2.1 inward-rectifier potassium channel; actives 0.85% (n = 310,000); AID 1672; HEK293-Kir2.1, FluxOR thallium flux fluorescence; stronger effect = lower value; P35561; B-score at 10 µM;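 active means fluorescence ratio B-score at or below minus 3 SD of library scores, with starting-brightness B-score within 2 SD, cut at about -4.2 in these data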;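 further: channel flux triggered by added potassium and thallium sulfate stimulus; B-score of peak minus minimum fluorescence over baseline after thallium stimulus; more negative B-score means stronger Kir2.1 block with less thallium influx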
TRPC4 sel inh 2 = mouse TRPC4 off-target activity of TRPC6 inhibitors, second screen. actives 42% (n = 920). inhibition, % at 10 µM. shares compounds with TRPC6 inhibitor. HEK293 TRPC4/MOR, membrane potential dye fluorescence; channel activated by saturating DAMGO dose. AID 2776;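 active means compounds whose fluorescence signal differed from control wells by over 3 SD, either direction, in both duplicate plates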
TRPC4 spec = tests whether TRPC6 inhibitors also affect mouse TRPC4. HEK293 TRPC4/mu-opioid, membrane potential fluorescence. actives 61% (n = 920). shares compounds with TRPC6 inhibitor. activity change, negative = inhibition, % at 10 µM. AID 2777;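 active means rise or fall in signal beyond 3 SD of buffer-only wells in both replicate plates, either sign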;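 further: integrated kinetic ratio of fluorescence range over baseline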
HEK293 MPD ctr 2-1 = second counter-screen for TRPC6 inhibitors: parental HEK293 cells; shares compounds with TRPC6 inhibitor; parental HEK293 membrane potential dye fluorescence; maximal acetylcholine challenge after compound addition; signal change vs control, % at 10 µM; actives 31% (n = 920);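 active means membrane potential signal moving either way by over 3 SD of the maximum-effect control, in both duplicate plates, meaning non-specific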
HEK293 MPD ctr-1 = parental HEK293 nonspecific activity of TRPC6 inhibitors; shares compounds with TRPC6 inhibitor; parental HEK293 membrane potential dye fluorescence; membrane potential signal change, % at 10 µM; actives 60% (n = 920);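 active means membrane potential signal shifting up or down by more than 3 SD of buffer-only wells, on both duplicate plates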
HEK293 MPD ctr-2 = parental HEK293 nonspecific activity of TRPC6 modulators | shares compounds with TRPC6 inhibitor | membrane potential dye fluorescence | membrane potential signal change, % at 10 µM | actives 51% (n = 2,400);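 active means membrane potential signal moves up or down beyond 5 SD from buffer-only wells, on both duplicate plates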
HEK293 MPD ctr 2-2 = parental HEK293 nonspecific activity of TRPC6 modulators, second screen. shares compounds with TRPC6 inhibitor. membrane potential dye fluorescence; after compound, maximal acetylcholine stimulation. inhibition, % at 10 µM. actives 14% (n = 2,400). AID 488926;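 active means membrane potential signal drops by more than 5 SD from the mean control signal, in both duplicate plates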;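 further: plate controls were acetylcholine ECmax control wells for no effect and buffer only wells for full effect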
TRPC4 ctr mod = mouse TRPC4 off-target activity of TRPC6 modulators; shares compounds with TRPC6 inhibitor; HEK293 TRPC4/mu-opioid, membrane potential fluorescence; percent change from control (negative = decrease, positive = increase), % at 10 µM; actives 69% (n = 2,400); AID 488927;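 active means membrane potential signal moved up or down beyond 5 SD of buffer control wells, in both duplicate plates, actives on both sides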;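 further: plate controls were assay buffer wells for no effect and DAMGO maximal-effect wells for full effect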
TRPC4 ctr inh 2 = second selectivity test of TRPC6 modulators against mouse TRPC4; HEK293 TRPC4/mu-opioid, membrane potential dye fluorescence; stimulated with maximal-effect DAMGO; shares compounds with TRPC6 inhibitor; actives 55% (n = 2,400); inhibition, % at 10 µM; AID 488928;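 active means drop in membrane potential signal beyond 5 SD of the control wells in both duplicate plates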;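 further: TRPC4 counter screen for TRPC6 hits run under conditions tuned for TRPC6 not TRPC4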
TRPC6 inh conf = confirmation of mouse TRPC6 inhibitors | HEK293-TRPC6, membrane potential dye, ACh-evoked depolarization | actives 43% (n = 3,300) | inhibition, % at 10 µM | shares compounds with TRPC6 inhibitor;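 active means fluorescence ratio falls more than 5 SD below the full-stimulation control mean, in both duplicate runs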;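 further: integrated fluorescence ratio of peak minus minimum over baseline after agonist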
TRPC6 act confirm = mouse TRPC6 activator confirmation. activation, % at 10 µM. actives 11% (n = 2,800). shares compounds with TRPC6 inhibitor. HEK293-TRPC6 membrane potential dye fluorescence, FDSS. AID 488961;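 active means ratio signal rise beyond 5 SD above unstimulated control wells' mean, seen in both duplicate runs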;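 further: plate controls were buffer EC0 wells for no effect and acetylcholine ECmax response for full effect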
* = called active by the depositor. An excerpt weighted towards active compounds, which were near 3% of everything screened.

`Fc1ccc2c(c1)Sc1ccc(Cl)cc1CC2N1CCN(CCC2OCCO2)CC1` (stereo not drawn) gave TRPC6 inhibitor inactive, TRPC4 inh inactive, TRPC6 activator inactive, TRPC4 agonist inactive, TRPC4 PAM inactive and Kir21 block -0.56.
Screening CC(C)c1ccccc1OCCCN1CCCC1 returned TRPC6 inhibitor inactive, TRPC4 inh inactive, TRPC6 activator inactive, TRPC4 agonist inactive, TRPC4 PAM inactive and Kir21 block -0.9.
For Cc1ccc(C(NC(=O)NC(C)c2ccccc2)C(Cl)(Cl)Cl)cc1F (stereo not drawn) the results were TRPC6 inhibitor inactive, TRPC4 inh inactive, TRPC6 activator inactive, TRPC4 agonist inactive, TRPC4 PAM inactive and Kir21 block 3.2.
For CC[N+](C)(CC)CCC(c1ccccc1)C1CCCCC1 (stereo not drawn) the results were TRPC6 inhibitor -9.6*, TRPC4 inh inactive, TRPC6 activator inactive, TRPC4 agonist inactive, TRPC4 PAM inactive, Kir21 block 0.63, TRPC4 sel inh 2 inactive, TRPC4 spec inactive, HEK293 MPD ctr 2-1 -16%*, HEK293 MPD ctr-1 inactive, TRPC6 inh conf 81%* and TRPC6 act confirm inactive.
COc1ccc(C(=O)CSc2nnc(CNC(=O)c3ccccc3F)n2C)cc1OC was read as TRPC6 inhibitor inactive, TRPC4 inh inactive, TRPC6 activator inactive, TRPC4 agonist inactive, TRPC4 PAM inactive and Kir21 block 2.
Screening Cc1ccc(OCCCC(=O)Nc2nc3ccccc3[nH]2)cc1 returned TRPC6 inhibitor -7*, TRPC4 inh inactive, TRPC6 activator inactive, TRPC4 agonist inactive, TRPC4 PAM inactive, Kir21 block -1, HEK293 MPD ctr-2 inactive, HEK293 MPD ctr 2-2 inactive, TRPC4 ctr mod inactive, TRPC4 ctr inh 2 inactive, TRPC6 inh conf inactive and TRPC6 act confirm inactive.
Cc1cccc(-c2nc(=S)c3c(n2Cc2ccco2)CCCC3)c1 was read as TRPC6 inhibitor -6.3*, TRPC4 inh inactive, TRPC6 activator inactive, TRPC4 agonist inactive, TRPC4 PAM inactive, Kir21 block 0.07, HEK293 MPD ctr-2 184%*, HEK293 MPD ctr 2-2 inactive, TRPC4 ctr mod 42%*, TRPC4 ctr inh 2 inactive and TRPC6 inh conf inactive.
For CCn1cc(C(=O)N(C)c2ccccc2F)c2cc(OC)c(OC)cc2c1=O the results were TRPC6 inhibitor inactive, TRPC4 inh inactive, TRPC6 activator inactive, TRPC4 agonist inactive, TRPC4 PAM inactive and Kir21 block -0.02.
Cc1cc(C)nc(/N=C(\N)Nc2ccc(SC(F)F)cc2)n1 was read as TRPC6 inhibitor -6.4*, TRPC4 inh inactive, TRPC6 activator inactive, TRPC4 agonist 43*, TRPC4 PAM inactive, Kir21 block -0.52, HEK293 MPD ctr-2 -132%*, HEK293 MPD ctr 2-2 inactive, TRPC4 ctr mod -23%*, TRPC4 ctr inh 2 48%*, TRPC6 inh conf inactive and TRPC6 act confirm inactive.
For Cn1c(=O)cc2c3c(c(N4CCCCC4)ccc31)C(=O)c1ccccc1-2 the results were TRPC6 inhibitor -5.1*, TRPC4 inh inactive, TRPC6 activator inactive, TRPC4 agonist inactive, TRPC4 PAM inactive, Kir21 block -1, HEK293 MPD ctr-2 -182%*, HEK293 MPD ctr 2-2 inactive, TRPC4 ctr mod -42%*, TRPC4 ctr inh 2 54%*, TRPC6 inh conf 39%* and TRPC6 act confirm inactive.
For Nc1nc(N2CCCCC2)nc2ccccc12 the results were TRPC6 inhibitor -11*, TRPC4 inh -8*, TRPC6 activator inactive, TRPC4 agonist inactive, TRPC4 PAM inactive, Kir21 block -0.15, HEK293 MPD ctr-2 -212%*, HEK293 MPD ctr 2-2 inactive, TRPC4 ctr mod -42%*, TRPC4 ctr inh 2 92%*, TRPC6 inh conf 70%* and TRPC6 act confirm inactive.
`CCN(CC)CC#CCC(O)(c1ccccc1)C1CCCC1` (stereo not drawn) gave TRPC6 inhibitor -6.5*, TRPC4 inh inactive, TRPC6 activator inactive, TRPC4 agonist inactive, TRPC4 PAM inactive, Kir21 block 0.05, HEK293 MPD ctr-2 156%*, HEK293 MPD ctr 2-2 100%*, TRPC4 ctr mod 30%*, TRPC4 ctr inh 2 inactive and TRPC6 inh conf 75%*.
Cc1c(O)c(CN2CCCC2)cc2c3c(c(=O)oc12)CCC3 was read as TRPC6 inhibitor -5*, TRPC4 inh inactive, TRPC6 activator inactive, TRPC4 agonist inactive, TRPC4 PAM inactive, Kir21 block -0.04, HEK293 MPD ctr-2 -254%*, HEK293 MPD ctr 2-2 inactive, TRPC4 ctr mod -46%*, TRPC4 ctr inh 2 inactive, TRPC6 inh conf inactive and TRPC6 act confirm inactive.
